The source made the active and inactive calls. The rule behind the calls is not given here.
Assays:
[1] = tested on: HeLa; experiment: Growth inhibition of human HeLa cells after 72 hrs by MTT assay; format: functional
Procedure, shortened: (§1)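 Adherent cells (2x10^4 cells/cm3) attached overnight, then were exposed to compound for 72 h. Medium was replaced with 5 mg/cm3 MTT, formazan was dissolved in DMSO and absorbance read at 595 nm. Percent growth was taken relative to untreated control minus background. GI50 came from a variable-slope log-inhibitor fit, as mean ± SD of three independent experiments in triplicate.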

[2] = tested on: Calf thymus DNA; experiment: Binding affinity to calf thymus DNA assessed as change in melting temperature at 0.5 compound to ds-polynucleotide ratio by spectrophotometric method; format: nucleic-acid assay; details: Bos taurus
Procedure, shortened: (§2)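 Thermal melting of ct-DNA (sonicated, filtered) or polyA-polyU in Na cacodylate buffer, I = 0.05 mol dm-3, pH 7.0, at given r = [compound]/[polynucleotide]; polynucleotide as phosphate concentration. Tm from maximum of first derivative, checked by tangent method. ΔTm = Tm(complex) − Tm(free nucleic acid), average of at least two measurements, error ±0.5 °C.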

[3] = tested on: Raji; experiment: Growth inhibition of human Raji cells after 72 hrs by MTT assay; format: functional
Procedure, shortened: (§3)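 Leukemia cells (1x10^5 cells/cm3) were exposed to compound for 72 h, then MTT (5 mg/cm3) was added for 4 h. Formazan was dissolved with 10% SDS in 0.01 mol dm-3 HCl and absorbance read at 595 nm. Percent growth was taken versus untreated control minus background. GI50 came from a variable-slope fit, as mean ± SD of three independent experiments in triplicate.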

[4] = tested on: Calf thymus DNA; experiment: Binding affinity to calf thymus DNA assessed as hypochromic effect by UV-vis spectrophotometric method; format: nucleic-acid assay; details: Bos taurus
Procedure, shortened: (§4)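 UV-Vis titration at room temperature in Na cacodylate buffer (I = 0.05 mol dm-3, pH 7.0). Portions of ct-DNA or polyA-polyU were added to a fixed compound concentration until saturation, with dilution correction. Polynucleotide was measured as phosphate. Ks and n were obtained by Scatchard analysis, together with the hypochromic change at the absorption maximum.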

[5] = tested on: Calf thymus DNA; experiment: Binding affinity to calf thymus DNA minor groove at 0.1, 0.3, 0.5, 0.7 compound to ds-polynucleotide ratio by CD-spectrophotometric method; format: nucleic-acid assay; details: Bos taurus
Procedure, shortened: (§5)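 Induced CD spectra were recorded in 1 cm quartz cuvettes in Na cacodylate buffer (I = 0.05 mol dm-3, pH 7.0) with ct-DNA or polyA-polyU. Compound was added at r = [compound]/[polynucleotide] = 0.1, 0.3, 0.5 and 0.7. The CD signal was followed as a function of r.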

[6] = Growth inhibition of MDCK1 cells after 72 hrs by MTT assay; design: species or system Canis lupus familiaris; details: dog; procedure, shortened: as §1
[7] = tested on: Calf thymus DNA; experiment: Disruption of calf thymus DNA helix at 0.1, 0.3, 0.5, 0.7 compound to ds-polynucleotide ratio by CD-spectrophotometric method; format: nucleic-acid assay; details: Bos taurus; procedure, shortened: as §5
[8] = tested on: Calf thymus DNA; experiment: Binding affinity to calf thymus DNA by UV-vis spectrophotometric method; format: nucleic-acid assay; details: Bos taurus; procedure, shortened: as §4
[9] = tested on: Calf thymus DNA; experiment: Binding affinity to calf thymus DNA assessed as change in melting temperature at 0.3 compound to ds-polynucleotide ratio by spectrophotometric method; format: nucleic-acid assay; details: Bos taurus; procedure, shortened: as §2
[10] = Solubility of the compound in water; format: physicochemical
[11] = Binding affinity to polyA-polyU (unknown origin) by UV-vis spectrophotometric method; procedure, shortened: as §4
[12] = Chemical stability in aqueous solution after several weeks; format: physicochemical; details: buffer
Procedure, shortened: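 Aqueous compound solutions were monitored for several weeks by UV-Vis absorbance at 220-900 nm. Linearity with concentration was checked up to 3.5 × 10^-5 mol dm-3, and spectra were recorded at 25–90 °C with reproducibility checked on cooling to 25 °C.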

[13] = tested on: Caco-2; experiment: Growth inhibition of human Caco2 cells after 72 hrs by MTT assay; format: functional; details: Caco-2, 72 h; procedure, shortened: as §1
[14] = tested on: Calf thymus DNA; experiment: Binding affinity to calf thymus DNA assessed as change in melting temperature at 0.1 compound to ds-polynucleotide ratio by spectrophotometric method; format: nucleic-acid assay; details: Bos taurus; procedure, shortened: as §2
[15] = tested on: K562; experiment: Growth inhibition of human K562 cells after 72 hrs by MTT assay; format: functional; details: K562, 72 h; procedure, shortened: as §3
[16] = Binding affinity to polyA-polyU (unknown origin) assessed as hypochromic effect by UV-vis spectrophotometric method; procedure, shortened: as §4
[17] = Binding affinity to polyA-polyU (unknown origin) assessed as change in melting temperature at 0.5 compound to ds-polynucleotide ratio by spectrophotometric method; procedure, shortened: as §2
[18] = Binding affinity to polyA-polyU (unknown origin) assessed as change in melting temperature at 0.3 compound to ds-polynucleotide ratio by spectrophotometric method; procedure, shortened: as §2
[19] = Binding affinity to polyA-polyU (unknown origin) assessed as change in melting temperature at 0.1 compound to ds-polynucleotide ratio by spectrophotometric method; procedure, shortened: as §2
[20] = Induction of polyA-polyU (unknown origin) intercalation at 0.1, 0.3, 0.5, 0.7 compound to ds-polynucleotide ratio by CD-spectrophotometric method; procedure, shortened: as §5

Row | SMILES | GI50 [1] | ΔTm [2] | GI50 [3] | Activity [4] | Activity [5] | GI50 at 72 h [6] | Activity [7] | log Ks [8] | ΔTm [9] | solubility [10] | log Ks [11] | Stability [12] | GI50 [13] | ΔTm [14] | GI50 [15] | Activity [16] | ΔTm [17] | ΔTm [18] | ΔTm [19] | Activity [20]
1 | CC(C)NC(=N)c1ccc2nc(-c3ccc(OCCNc4ccnc5cc(Cl)ccc45)cc3)[nH]c2c1.Cl.Cl.Cl | > 100 µM | 9.83 °C | 19.6 µM | 23.7% | Active | > 100 µM | Active | 6.63 | 9.05 °C | 1000 µM | inactive | Stable | > 100 µM | 5.83 °C | 17.2 µM | inactive | – | – | – | –
2 | Cl.Cl.Cl.N=C(N)c1ccc2nc(-c3ccc(OCCNc4ccnc5cc(Cl)ccc45)cc3)[nH]c2c1 | > 100 µM | 8.4 °C | 29.3 µM | 17.7% | Active | 71.6 µM | Active | 6.72 | 8.4 °C | 1000 µM | inactive | Stable | > 100 µM | 4.84 °C | 34.7 µM | inactive | – | – | – | –
3 | CC(C)CNC(=N)c1ccc2nc(-c3ccc(Oc4ccnc5cc(Cl)ccc45)cc3)[nH]c2c1.Cl.Cl.Cl | 57 µM | 2.08 °C | 46.7 µM | 60.2% | Active | 53.5 µM | – | 5.88 | 1.41 °C | 1000 µM | 6.05 | Stable | 43.2 µM | 1.07 °C | 59.7 µM | 17.9% | 0.25 °C | 0.78 °C | 1.64 °C | Active
4 | Cl.Cl.N=C(NC1CCCC1)c1ccc2nc(-c3ccc(Oc4ccnc5cc(Cl)ccc45)cc3)[nH]c2c1 | 61.9 µM | 3.07 °C | 41.5 µM | 36.7% | Active | 55.5 µM | – | 6.23 | 2.91 °C | 1000 µM | 6.31 | Stable | 47.4 µM | 1.41 °C | 54.6 µM | 22.8% | 6.82 °C | 4.06 °C | 0.18 °C | Active
5 | Cl.Cl.Clc1ccc2c(Oc3ccc(-c4nc5ccc(C6=NCCN6)cc5[nH]4)cc3)ccnc2c1 | > 100 µM | 4.08 °C | 40.6 µM | 68.5% | Active | 77.1 µM | – | 5.76 | 3.2 °C | 1000 µM | – | Stable | 36.8 µM | 1.6 °C | 27.6 µM | 69.7% | 1.12 °C | 0.78 °C | -0.16 °C | Active
6 | Cl.Cl.Cl.Clc1ccc2c(NCCOc3ccc(-c4nc5ccc(C6=NCCCN6)cc5[nH]4)cc3)ccnc2c1 | > 100 µM | 10.8 °C | 19 µM | 31% | Active | 100 µM | Active | 6.52 | 9.76 °C | 1000 µM | inactive | Stable | > 100 µM | 6.33 °C | 13.3 µM | inactive | – | – | – | –
7 | CC(C)NC(=N)c1ccc2nc(-c3ccc(Oc4ccnc5cc(Cl)ccc45)cc3)[nH]c2c1.Cl.Cl.Cl | 51.3 µM | 2.24 °C | 48.2 µM | 60% | Active | 61.8 µM | – | 7.87 | 1.75 °C | 1000 µM | 5.36 | Stable | 53.3 µM | 1.07 °C | 69 µM | 26.8% | 0.43 °C | 1.32 °C | -0.44 °C | Active
8 | Cl.Cl.Clc1ccc2c(Oc3ccc(C4=NCCN4)cc3)ccnc2c1 | 57.7 µM | 2.73 °C | 40.8 µM | – | – | 56.6 µM | – | – | 2.67 °C | 1000 µM | – | Stable | 64 µM | 2.65 °C | 48.7 µM | – | 1.49 °C | 2.18 °C | 1.18 °C | –
9 | Cl.Cl.Clc1ccc2c(Oc3ccc(-c4nc5ccc(C6=NCCCN6)cc5[nH]4)cc3)ccnc2c1 | 64.4 µM | 3.89 °C | 50.5 µM | 25.5% | Active | 67.1 µM | – | 6.96 | 3.31 °C | 1000 µM | 7.29 | Stable | 34.5 µM | 3.3 °C | 21.6 µM | 15.5% | 1.82 °C | 1.98 °C | 2.84 °C | Active

Reference: ChEMBL document CHEMBL4130346, “New quinoline-arylamidine hybrids: Synthesis, DNA/RNA binding and antitumor activity” (Eur J Med Chem, 2017)
